# In ChEMBL document CHEMBL1159067, “Benzimidazole- and indole-substituted 1,3'-bipyrrolidine benzamides as histamine H3 receptor antagonists” (Bioorg Med Chem Lett, 2010):
# Calls of active or inactive are those of the source. The rule behind the calls is not given here.
# Tests used:
# Histamine H3 receptor [1] = molecular target: Histamine H3 receptor (Homo sapiens, UniProt Q9Y5N1); test: Displacement of [3H](R)-alpha-methylhistamine from human cloned histamine H3 receptor expressed in HEK293T cells by liquid scintillation spectrometry; type: cell-based, HEK-293T
# Histamine H3 receptor (Homo sapiens, UniProt Q9Y5N1), sequence (Q9Y5N1 whole entry): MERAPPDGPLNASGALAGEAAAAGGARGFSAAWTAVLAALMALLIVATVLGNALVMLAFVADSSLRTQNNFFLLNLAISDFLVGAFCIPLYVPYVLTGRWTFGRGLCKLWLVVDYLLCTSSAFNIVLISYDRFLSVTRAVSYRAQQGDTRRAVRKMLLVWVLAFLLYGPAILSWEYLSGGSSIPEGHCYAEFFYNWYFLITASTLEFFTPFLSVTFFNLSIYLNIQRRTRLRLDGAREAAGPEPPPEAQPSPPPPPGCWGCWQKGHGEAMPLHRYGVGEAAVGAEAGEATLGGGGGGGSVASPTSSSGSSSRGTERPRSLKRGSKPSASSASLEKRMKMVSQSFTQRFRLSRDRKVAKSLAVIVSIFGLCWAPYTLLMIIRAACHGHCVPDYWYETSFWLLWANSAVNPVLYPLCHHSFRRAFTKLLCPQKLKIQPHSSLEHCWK
# [2] = Aqueous solubility at pH 3.1; type: physicochemical; details: aqueous medium
# [3] = Permeability by PAMPA; type: ADME; details: read-out: permeability
# How it was run: (§1)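 Passive permeability was measured by PAMPA, or by its blood–brain barrier variant PAMPA–BBB. Each gives effective permeability in units of 10^-6 cm/s.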
# [4] = Blood-brain barrier permeability by PAMPA-BBB assay; type: ADME; how it was run: as §1
# [5] = AUC in rat at 10 mg/kg, po; type: ADME, organism-based; set-up: dose 10 mg/kg, route oral; details: plasma
# [6] = Tmax in rat at 10 mg/kg, po; type: ADME, organism-based; set-up: dose 10 mg/kg, route oral; details: in vivo
# [7] = Half life in rat at 10 mg/kg, po; type: ADME, organism-based; set-up: dose 10 mg/kg, route oral; details: in vivo
# [8] = AUC in rat brain at 10 mg/kg, ip; type: ADME, organism-based; set-up: dose 10 mg/kg, route intraperitoneal
# [9] = Tmax in rat plasma at 10 mg/kg, ip; type: ADME, organism-based; set-up: dose 10 mg/kg, route intraperitoneal
# [10] = Cmax in rat brain at 10 mg/kg, ip; type: ADME, organism-based; set-up: dose 10 mg/kg, route intraperitoneal
# [11] = Tmax in rat brain at 10 mg/kg, ip; type: ADME, organism-based; set-up: dose 10 mg/kg, route intraperitoneal
# [12] = Plasma clearance in rat at 2 mg/kg, iv; type: ADME, organism-based; set-up: dose 2 mg/kg, route intravenous
# [13] = Volume of distribution at steady state in rat at 2 mg/kg, iv; type: ADME, organism-based; set-up: dose 2 mg/kg, route intravenous; details: in vivo, read-out: Vdss
# [14] = AUC in rat plasma at 10 mg/kg, ip; type: ADME, organism-based; set-up: dose 10 mg/kg, route intraperitoneal
# [15] = Cmax in rat at 10 mg/kg, po; type: ADME, organism-based; set-up: dose 10 mg/kg, route oral; details: in vivo
# [16] = Cmax in rat plasma at 10 mg/kg, ip; type: ADME, organism-based; set-up: dose 10 mg/kg, route intraperitoneal
# [17] = Fraction unbound in rat brain at 10 mg/kg, ip; type: ADME, organism-based; set-up: dose 10 mg/kg, route intraperitoneal
# [18] = Oral bioavailability in rat at 10 mg/kg; type: ADME, organism-based; details: in vivo
# Caco-2 = test: Ratio of permeability across basolateral to apical side over apical to basolateral side of human Caco-2 cell membrane
# [19] = Permeability across apical to basolateral side of human Caco-2 cell membrane; type: ADME, cell-based; details: read-out: permeability
# [20] = Cmax in rat brain at 30 mg/kg, ip; type: ADME, organism-based; set-up: dose 30 mg/kg, route intraperitoneal
# [21] = Tmax in rat plasma at 30 mg/kg, ip; type: ADME, organism-based; set-up: dose 30 mg/kg, route intraperitoneal
# [22] = AUC in rat plasma at 30 mg/kg, ip; type: ADME, organism-based; set-up: dose 30 mg/kg, route intraperitoneal
# [23] = Cmax in rat plasma at 30 mg/kg, ip; type: ADME, organism-based; set-up: dose 30 mg/kg, route intraperitoneal
# [24] = Fraction unbound in rat brain at 30 mg/kg, ip; type: ADME, organism-based; set-up: dose 30 mg/kg, route intraperitoneal
# Rattus norvegicus [25] = test: Decrease in (R)-alpha-methylhistamine-induced water intake in rat at 30 mg/kg, ip; type: functional, organism-based; set-up: dose 30 mg/kg
# How it was run: (§2)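 Water intake was induced in rats by the H3R agonist (R)-α-methylhistamine, which acts via central H3R. Antagonist was dosed ip. Significance was p <0.05 versus vehicle and versus (R)-α-methylhistamine alone.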
# Histamine H3 receptor [26] = molecular target: Histamine H3 receptor (Rattus norvegicus, UniProt Q9QYN8); test: Binding affinity to rat histamine H3 receptor
# Histamine H3 receptor (Rattus norvegicus, UniProt Q9QYN8), sequence (Q9QYN8 whole entry): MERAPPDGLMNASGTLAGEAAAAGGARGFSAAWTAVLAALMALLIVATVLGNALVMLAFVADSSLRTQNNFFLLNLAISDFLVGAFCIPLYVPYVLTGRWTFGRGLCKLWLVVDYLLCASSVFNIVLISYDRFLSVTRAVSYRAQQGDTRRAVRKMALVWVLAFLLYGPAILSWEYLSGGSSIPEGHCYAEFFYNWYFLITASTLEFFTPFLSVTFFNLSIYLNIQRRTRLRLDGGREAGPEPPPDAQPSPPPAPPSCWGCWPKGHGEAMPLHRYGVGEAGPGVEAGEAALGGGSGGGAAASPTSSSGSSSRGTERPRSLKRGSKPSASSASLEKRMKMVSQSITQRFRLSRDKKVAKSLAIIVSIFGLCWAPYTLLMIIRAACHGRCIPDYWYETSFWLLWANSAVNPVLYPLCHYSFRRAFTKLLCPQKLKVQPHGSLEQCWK
# [27] = AUC in rat brain at 30 mg/kg, ip; type: ADME, organism-based; set-up: dose 30 mg/kg, route intraperitoneal
# Rattus norvegicus [28] = test: Decrease in (R)-alpha-methylhistamine-induced water intake in rat at 10 mg/kg, ip; type: functional, organism-based; set-up: dose 10 mg/kg; how it was run: as §2
# [29] = Ratio of AUC in rat brain to plasma at 30 mg/kg, ip; type: ADME, organism-based; set-up: dose 30 mg/kg, route intraperitoneal; details: brain and plasma
# How it was run: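 Rats given a single 30 mg/kg intraperitoneal injection. Brain and plasma exposure were measured, with Cmax and Tmax recorded for each. The ratio is brain AUC (h ng/mL) divided by plasma AUC.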
# [30] = Tmax in rat brain at 30 mg/kg, ip; type: ADME, organism-based; set-up: dose 30 mg/kg, route intraperitoneal
# Rattus norvegicus [31] = test: Reversal of delay-induced retention deficit behavior in ip dosed rat assessed as differential novel and familiar object recognition; type: functional; details: read-out: MED
# How it was run: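 Rats received test compound ip at 0.1, 0.3, 1 or 3 mg/kg, or vehicle, before the learning trial. Exploration of the novel and familiar objects was then scored. Groups were compared with vehicle, with significance at p <0.03 and p <0.005.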
SMILES,Ki (Histamine H3 receptor [1]) [nM],solubility [2] [µg/mL],Papp [3] [×10⁻⁶ cm/s],pBBB [4] [×10⁻⁶ cm/s],other results
CN(C)[C@H]1CCN(C(=O)c2ccc(Cn3c(-c4ccccc4)nc4ccccc43)cc2)C1,65,–,–,–,–
O=C(c1ccccc1Cn1cnc2ccccc21)N1CCC(N2CCCC2)C1 (stereo unspecified),4000,–,–,–,–
CN(C)C1CCN(C(=O)c2ccc(Cn3c(-c4ccccn4)nc4ccccc43)cc2)C1 (stereo unspecified),235,–,–,–,–
CN(C)[C@@H]1CCN(C(=O)c2ccc(Cn3c(-c4ccccc4)nc4ccccc43)cc2)C1,440,–,–,–,–
CN(C)C1CCN(C(=O)c2ccc(Cn3cnc4ccccc43)cc2)C1 (stereo unspecified),390,–,–,–,–
CN(CCO)C1CCN(C(=O)c2ccc(Cn3c(-c4ccccc4)nc4ccccc43)cc2)C1 (stereo unspecified),1200,–,–,–,–
CN(C)C1CCN(C(=O)c2ccc(Cn3c(-c4ccccc4)nc4ccccc43)cc2)C1 (stereo unspecified),100,> 100,4.4,9.4,Ratio (Caco-2): 1.3; Papp A→B [19]: 84.9 ×10⁻⁶ cm/s
Cc1nc2ccccc2n1Cc1ccc(C(=O)N2CCC(N(C)C)C2)cc1 (stereo unspecified),17,–,–,–,–
CCN(C)C1CCN(C(=O)c2ccc(Cn3c(-c4ccccc4)nc4ccccc43)cc2)C1 (stereo unspecified),91,–,–,–,–

# Second part, led by results:
Ki (Histamine H3 receptor [1]) [nM],solubility [2] [µg/mL],Papp [3] [×10⁻⁶ cm/s],pBBB [4] [×10⁻⁶ cm/s],SMILES,other results
150,13,7.3,8.6,O=C(c1ccc(Cn2ccc3ccc(Cl)cc32)cc1)N1CC[C@H](N2CCCC2)C1,–
10,–,–,–,O=C(c1ccc(Cn2c(-c3ccccc3)nc3ccccc32)cc1)N1CCC(N2CCCC2)C1 (stereo unspecified),–
–,32,0.3,4,Cc1nc2ccccc2n1Cc1ccc(C(=O)N2CC[C@H](N3CCCC3)C2)cc1,–
–,51,0.3,3.7,O=C(c1ccc(Cn2cnc3ccccc32)cc1)N1CC[C@H](N2CCCC2)C1,AUC [5]: 2740 ng·h/mL; Tmax [6]: 0.4 h; half-life [7]: 1.3 h; AUC [8]: 231 ng·h/mL; Tmax [9]: 1 h; Cmax [10]: 0.245 µM; Tmax [11]: 1 h; clearance [12]: 56 mL/min/kg; Vd [13]: 3.6 L/kg; AUC [14]: 1040 ng·h/mL; Cmax [15]: 1750 ng/mL; Cmax [16]: 388 ng/mL; fraction unbound [17]: 0.138; bioavailability [18]: 93%
400,–,–,–,O=C(c1cccc(Cn2cnc3ccccc32)c1)N1CCC(N2CCCC2)C1 (stereo unspecified),–
2.5,18,6.5,7,O=C(c1ccc(Cn2ccc3cccc(Cl)c32)cc1)N1CC[C@H](N2CCCC2)C1,AUC [5]: 63 ng·h/mL; Tmax [6]: 1.2 h; half-life [7]: 1.9 h; Cmax [20]: 16 µM; Tmax [21]: 0.5 h; AUC [22]: 2180 ng·h/mL; Cmax [23]: 1090 ng/mL; fraction unbound [24]: 0.035; Activity (Rattus norvegicus [25]): Active; Ki (Histamine H3 receptor [26]): 21.7 nM; AUC [27]: 15000 ng·h/mL; clearance [12]: 112 mL/min/kg; Activity (Rattus norvegicus [28]): Active; Vd [13]: 7.3 L/kg; Kp [29]: 6.9; Cmax [15]: 22 ng/mL; bioavailability [18]: 5%; Tmax [30]: 0.5 h; minimal effective dose (Rattus norvegicus [31]): 0.3 mg/kg
130,10,7.8,8.1,O=C(c1ccc(Cn2ccc3cc(Cl)ccc32)cc1)N1CC[C@H](N2CCCC2)C1,–
15,28,8.3,9.4,O=C(c1ccc(Cn2ccc3ccccc32)cc1)N1CC[C@H](N2CCCC2)C1,–
